SMILES strings stand for the structures. In brackets after ≈: the same amount, converted by molar mass. Some results are limits rather than exact numbers.

The MIC is the lowest concentration found to suppress growth.

Test [1] deals with Klebsiella pneumoniae. Kind of test: Antibacterial activity against Klebsiella pneumoniae isolate 351 in vitro pharmacodynamic model. It counts as functional. The method in brief:
(§1)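 Inoculum 10^6 CFU/ml; dosing began 0.5 h after inoculation. Two treated models plus one untreated control per isolate; blood-agar counts; change in log10 CFU/ml over 24 h (detection limit 10^1); drug levels checked by HPLC.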

The subject of test [2] is Klebsiella pneumoniae. Kind of test: Antibacterial activity against Klebsiella pneumoniae isolate 354 in vitro pharmacodynamic model. It counts as functional. The method in brief:
as §1

The test system of test [3] is Klebsiella pneumoniae. Kind of test: Antibacterial activity against Klebsiella pneumoniae isolate 368 in vitro pharmacodynamic model. It is filed as functional. The method in brief:
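Simulated peak 38.4 µg/ml, trough 3.04 µg/ml. CAMHB at 37°C, 10^6 CFU/ml from overnight culture, drug started at 0.5 h. Two treated models plus one growth control. Change in log10 CFU/ml over 24 h on blood agar. Detection limit 10^1 CFU/ml.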

The test system of test [4] is Klebsiella pneumoniae. Kind of test: fT>MIC in Klebsiella pneumoniae isolate 353 at 2 gram for every 8 hrs administered as 3 hrs infusion over 24 hrs in in vitro pharmcodynamic model. It counts as functional, isoalte 353. The method in brief:
(§2)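 Samples assayed by HPLC (linear 0.25–40 µg/ml). Time free drug stayed above the modal triplicate broth-microdilution MIC (CLSI) calculated for each 8-h interval.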

Test [5] has as its system Klebsiella pneumoniae. Kind of test: fT>MIC in Klebsiella pneumoniae isolate 357 at 2 gram for every 8 hrs administered as 3 hrs infusion over 24 hrs in in vitro pharmcodynamic model. It is filed as functional. The method in brief: as §2
The test system of test [6] is Pseudomonas aeruginosa. The test can be described thus: fT>MIC in Pseudomonas aeruginosa isolate 896 at 2 gram for every 8 hrs administered as 3 hrs infusion over 24 hrs in in vitro pharmcodynamic model. It is filed as functional.
Test [7] relates to Klebsiella pneumoniae. The test can be described thus: fT>MIC in Klebsiella pneumoniae isolate 334 at 2 gram for every 8 hrs administered as 3 hrs infusion measured over 0-8 hrs in in vitro pharmcodynamic model. It counts as functional. The method in brief:
as §2

Test [8] deals with Klebsiella pneumoniae. The test can be described thus: fT>MIC in Klebsiella pneumoniae isolate 361 at 2 gram for every 8 hrs administered as 3 hrs infusion measured over 0-8 hrs in in vitro pharmcodynamic model. It is filed as functional. The method in brief: as §2
The test system of test [9] is Pseudomonas aeruginosa. The test can be described thus: fT>MIC in Pseudomonas aeruginosa isolate 896 at 2 gram for every 8 hrs administered as 3 hrs infusion measured over 0-8 hrs in in vitro pharmcodynamic model. It is filed as functional.
The subject of test [10] is Klebsiella pneumoniae. The test can be described thus: fT>MIC in Klebsiella pneumoniae isolate 351 at 2 gram for every 8 hrs administered as 3 hrs infusion measured over 8-16 hrs in in vitro pharmcodynamic model. It is filed as functional. The method in brief:
as §2

Test [11] concerns Klebsiella pneumoniae. The test can be described thus: fT>MIC in Klebsiella pneumoniae isolate 375 at 2 gram for every 8 hrs administered as 3 hrs infusion measured over 8-16 hrs in in vitro pharmcodynamic model. It counts as functional.
In test [12] the test system is Klebsiella pneumoniae. The test can be described thus: fT>MIC in Klebsiella pneumoniae isolate 361 at 2 gram for every 8 hrs administered as 3 hrs infusion measured over 8-16 hrs in in vitro pharmcodynamic model. It counts as functional. The method in brief: as §2
The subject of test [13] is Klebsiella pneumoniae. The test can be described thus: fT>MIC in Klebsiella pneumoniae isolate 357 at 2 gram for every 8 hrs administered as 3 hrs infusion measured over 16-24 hrs in in vitro pharmcodynamic model. It is filed as functional. The method in brief:
as §2

For test [14], the system named is Pseudomonas aeruginosa. The test can be described thus: fT>MIC in Pseudomonas aeruginosa isolate 1030 at 2 gram for every 8 hrs administered as 3 hrs infusion measured over 16-24 hrs in in vitro pharmcodynamic model. It is filed as functional.
Test [15] has as its system Pseudomonas aeruginosa. The test can be described thus: fT>MIC in Pseudomonas aeruginosa isolate 762 at 2 gram for every 8 hrs administered as 3 hrs infusion measured over 16-24 hrs in in vitro pharmcodynamic model. It counts as functional.
Test [16] deals with Klebsiella pneumoniae. Kind of test: Antibacterial activity against Klebsiella pneumoniae isolate 328A assessed as reduction of bacterial count at 8 ug/ml within 6 hrs in vitro pharmacodynamic model. It counts as functional.
The subject of test [17] is Klebsiella pneumoniae. The test can be described thus: Antibacterial activity against Klebsiella pneumoniae isolate 377 assessed as reduction of bacterial count at 2 ug/ml within 6 hrs in vitro pharmacodynamic model. It is filed as functional.
For test [18], the system named is Pseudomonas aeruginosa. Kind of test: Antibacterial activity against Pseudomonas aeruginosa isolate 1177 assessed as reduction of bacterial count at 8 ug/ml within 6 hrs in vitro pharmacodynamic model. It counts as functional.
The test system of test [19] is Pseudomonas aeruginosa. The test can be described thus: Antibacterial activity against Pseudomonas aeruginosa isolate 988 assessed as reduction of bacterial count at 16 ug/ml within 6 hrs in vitro pharmacodynamic model. It counts as functional.

Take `C[C@@H](O)[C@H]1C(=O)N2C(C(=O)O)=C(S[C@@H]3CN[C@H](C(=O)N(C)C)C3)[C@H](C)[C@H]12` [MEROPENEM]: the minimal inhibitory concentration (MIC) against Klebsiella pneumoniae [1] turned out to be 8 µg/mL (≈ 20.9 µM); with Klebsiella pneumoniae [2] it was 8 µg/mL (≈ 20.9 µM); in the test on Klebsiella pneumoniae [3], 32 µg/mL (≈ 83.4 µM). Also, the “fT>MIC” value in the test with Klebsiella pneumoniae [4] is on record as 47%; with Klebsiella pneumoniae [5], 47%; in the test with Pseudomonas aeruginosa [6], 47%; in the test on Klebsiella pneumoniae [7] it was 0%; in the test with Klebsiella pneumoniae [8], 0%; with Pseudomonas aeruginosa [9], 50%. For the same compound, the “fT>MIC” value in the test on Klebsiella pneumoniae [10] amounted to 62%; in the test on Klebsiella pneumoniae [11] it was 0%; with Klebsiella pneumoniae [12], 0%; with Klebsiella pneumoniae [13] it was 0%; in the test on Pseudomonas aeruginosa [14], 78%; in the test on Pseudomonas aeruginosa [15] it was 56%. For the same compound, the log10cfu is on record as >3 in the test with Klebsiella pneumoniae [16], >3 in the test with Klebsiella pneumoniae [17], “>=3” in the test on Pseudomonas aeruginosa [18] and “>=3” in the test with Pseudomonas aeruginosa [19].

For the origin of these results see ChEMBL document CHEMBL1212799 (2010).
